The term pIC50 denotes the IC50 on a negative log10 scale, so that one unit is a factor of ten. Usually half-life stands for the time in which the quantity being followed falls by half. The term AUC(0-inf) denotes total exposure, with the tail of the curve extrapolated. Read a low AUC(0-inf) as less exposure. As usually defined, the AUC(0-t) is exposure summed from dosing to a finite time, without extrapolation to infinity. The Cmax is the maximum level reached in the sampled fluid or tissue. By Tmax is commonly meant the time from dosing to the highest level. The inhibition is the share of the control response that was lost under treatment.

pIC50: −log10 of the molar value. Where only a bound is given, the exact number is not on record here.

This note sets out measurements from ChEMBL document CHEMBL4196041 (Eur J Med Chem, 2018).

In series [1] the target is T1, 3',5'-cyclic-AMP phosphodiesterase 4B (Homo sapiens, UniProt Q07343). The experiment in a line: Inhibition of human PDE4B by ELISA. (An ELISA detects its analyte on a solid surface through an enzyme-linked reagent.)
T1 sequence (Q07343 whole entry): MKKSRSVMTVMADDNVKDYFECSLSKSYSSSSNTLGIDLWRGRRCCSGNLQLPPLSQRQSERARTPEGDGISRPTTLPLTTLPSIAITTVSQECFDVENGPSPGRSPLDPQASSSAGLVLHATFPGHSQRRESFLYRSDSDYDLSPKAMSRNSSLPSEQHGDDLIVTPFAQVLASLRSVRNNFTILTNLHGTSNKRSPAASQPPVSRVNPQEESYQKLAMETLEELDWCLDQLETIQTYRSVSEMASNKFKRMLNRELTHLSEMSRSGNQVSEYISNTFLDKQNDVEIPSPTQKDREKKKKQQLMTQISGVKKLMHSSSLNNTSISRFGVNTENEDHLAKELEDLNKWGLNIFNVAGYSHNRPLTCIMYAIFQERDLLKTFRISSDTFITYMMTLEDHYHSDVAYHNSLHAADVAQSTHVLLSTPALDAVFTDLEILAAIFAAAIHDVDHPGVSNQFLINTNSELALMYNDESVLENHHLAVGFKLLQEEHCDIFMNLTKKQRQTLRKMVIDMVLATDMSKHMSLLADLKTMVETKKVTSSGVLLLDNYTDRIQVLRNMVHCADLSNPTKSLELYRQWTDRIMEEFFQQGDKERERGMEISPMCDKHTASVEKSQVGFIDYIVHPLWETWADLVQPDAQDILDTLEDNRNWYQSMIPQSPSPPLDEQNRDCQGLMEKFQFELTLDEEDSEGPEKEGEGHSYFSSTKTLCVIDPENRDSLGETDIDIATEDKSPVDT
Series [2] can be described thus: Half life in Sprague-Dawley rat at 1 mg/kg, sc administered as single dose by UPLC-MS/MS analysis. The note with it: in vivo. It counts as ADME, organism-based.
Series [3] in a line: AUC (0 to infinity) in Sprague-Dawley rat at 1 mg/kg, sc administered as single dose by UPLC-MS/MS analysis. It counts as ADME, organism-based. Further details: dose 1 mg/kg, route subcutaneous, time infinity. The note with it: in vivo.
Series [4] in a line: Metabolic stability in Wistar rat liver S9 fraction assessed as parent compound remaining at 20 uM in presence of NADPH by UPLC-MS/MS analysis. The settings on record: read-out: Stability. It counts as ADME, subcellular.
Series [5] addresses 3',5'-cyclic-AMP phosphodiesterase 4D (Homo sapiens, UniProt Q08499). Nature of the series: Inhibition of human PDE4D by ELISA.
Series [6] can be described thus: Half life in Wistar rat liver S9 fraction at 20 uM in presence of NADPH by HPLC-UV analysis. It counts as ADME, subcellular. The method, boiled down:
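Phase I stability in liver S9 (9,000× g) from male Wistar rats, prepared at 0–4°C. […] Stopped with cold acetonitrile plus chlorzoxazone internal standard. Centrifuged, then intact compound quantified by HPLC-UV; t1/2 and CLint derived from this.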

The nature of series [7]: Drug metabolism in Wistar rat liver S9 fraction assessed as N-(4-amino-3-mercaptophenyl)-3-(cyclopropylmethoxy)-4-(difluoromethoxy)benzamide formation at 20 uM in presence of NADPH by UPLC-MS/MS analysis. It counts as ADME, subcellular. The note with it: s9, 20 µM.
A short description of series [8]: AUC (0 to t) in Sprague-Dawley rat at 1 mg/kg, sc administered as single dose by UPLC-MS/MS analysis. It counts as ADME, organism-based. The note with it: in vivo.
The nature of series [9]: Protein binding in human plasma after 5 hrs by equilibrium dialysis method. It counts as ADME, cell-free. The settings on record: read-out: PPB (converted). The method, boiled down: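 Equilibrium dialysis across a cellulose membrane (MWCO 12-14 kDa) against isotonic PBS pH 7.4, with human plasma, 37°C for 5 hr. Compound in the plasma and buffer compartments measured by validated RP-HPLC-UV. %Bound = [1 − (buffer conc/plasma conc)] × 100.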
A general note: Equilibrium dialysis compares concentrations on both sides of a semipermeable membrane.

A short description of series [10]: Cmax in Sprague-Dawley rat at 1 mg/kg, sc administered as single dose by UPLC-MS/MS analysis. More on the design: dose 1 mg/kg, route subcutaneous. It counts as ADME, organism-based. The note with it: in vivo.
The nature of series [11]: Intrinsic clearance in Wistar rat liver S9 fraction at 20 uM in presence of NADPH by UPLC-MS/MS analysis. It counts as ADME, subcellular.
Series [12] is described as follows: Drug metabolism in Wistar rat liver S9 fraction assessed as 3-(cyclopropylmethoxy)-4-(difluoromethoxy)-N-(2-hydroxybenzo[d]thiazol-6-yl)benzamide formation at 20 uM in presence of NADPH by UPLC-MS/MS analysis. It counts as ADME, subcellular. The note with it: s9, 20 µM.
The nature of series [13]: Tmax in Sprague-Dawley rat at 1 mg/kg, sc administered as single dose by UPLC-MS/MS analysis. It counts as ADME, organism-based. The note with it: in vivo.
The species entered for series [14] is Homo sapiens. Nature of the series: Selectivity ratio of IC50 for human PDE4D to IC50 for human PDE4B.
In series [15] the target is T1, 3',5'-cyclic-AMP phosphodiesterase 4B. The experiment in a line: Inhibition of PDE4B (unknown origin) assessed as increase in cAMP level by measuring cAMP level after 3 hrs by cell based ELISA.
Series [16] in a line: Drug metabolism in Wistar rat liver S9 fraction assessed as aromatic hydroxylation of benzathiazole moiety at 20 uM in presence of NADPH by UPLC-MS/MS analysis. The settings on record: s9, 20 µM. It counts as ADME, subcellular.
Series [17] deals with T1, 3',5'-cyclic-AMP phosphodiesterase 4B. Nature of the series: Inhibition of PDE4B (unknown origin) assessed as reduction in TNFalpha level after 1.5 hrs by cell based ELISA. The settings on record: concentration not given here.
Series [18] has the same target. The experiment in a line: Inhibition of PDE4B (unknown origin) assessed as increase in cAMP level after 3 hrs by cell based ELISA relative to roflumilast. On the technique in general: Cyclic AMP is a second messenger, typically raised through Gs and lowered through Gi signalling.
Series [19] in a line: Drug level in Wistar rat liver S9 fraction treated with N-(benzo[d]thiazol-6-yl)-3-(cyclopropylmethoxy)-4-(difluoromethoxy)benzamide at 20 uM in presence of NADPH by UPLC-MS/MS analysis. It counts as ADME, subcellular. The settings on record: s9, 20 µM.

Sequence of 3',5'-cyclic-AMP phosphodiesterase 4D (Q08499 whole entry): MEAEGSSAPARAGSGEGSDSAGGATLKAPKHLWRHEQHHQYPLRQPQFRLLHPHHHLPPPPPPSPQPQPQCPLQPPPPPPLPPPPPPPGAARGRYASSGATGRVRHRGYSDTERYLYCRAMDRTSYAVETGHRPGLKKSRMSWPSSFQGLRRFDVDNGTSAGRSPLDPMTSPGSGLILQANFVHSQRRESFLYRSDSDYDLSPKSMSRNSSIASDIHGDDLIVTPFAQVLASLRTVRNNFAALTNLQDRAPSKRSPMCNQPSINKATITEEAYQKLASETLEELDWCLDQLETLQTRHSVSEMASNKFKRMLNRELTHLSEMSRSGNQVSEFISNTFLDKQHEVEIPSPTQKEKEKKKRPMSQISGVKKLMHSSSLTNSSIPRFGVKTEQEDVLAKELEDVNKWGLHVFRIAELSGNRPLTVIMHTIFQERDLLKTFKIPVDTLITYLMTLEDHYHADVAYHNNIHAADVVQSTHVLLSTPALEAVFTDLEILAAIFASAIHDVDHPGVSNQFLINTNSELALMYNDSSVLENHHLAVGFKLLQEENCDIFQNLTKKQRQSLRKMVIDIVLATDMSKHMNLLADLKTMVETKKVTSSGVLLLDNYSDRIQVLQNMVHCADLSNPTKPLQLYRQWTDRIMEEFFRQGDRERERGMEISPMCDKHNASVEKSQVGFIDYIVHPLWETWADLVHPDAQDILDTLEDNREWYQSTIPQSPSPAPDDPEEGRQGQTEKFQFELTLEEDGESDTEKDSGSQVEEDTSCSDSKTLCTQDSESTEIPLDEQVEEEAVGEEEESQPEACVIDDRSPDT

`COc1ccc2nc(NC(=O)c3ccc(OC(F)F)c(OCC4CC4)c3)sc2c1` gave a pIC50 in [1] of 8.64.

Regarding `COc1cccc2sc(NC(=O)c3ccc(OC(F)F)c(OCC4CC4)c3)nc12`, the pIC50 in [1] is 8.97.

`O=C(Nc1ccc2ncsc2c1)c1ccc(OC(F)F)c(OCC2CC2)c1`: the half-life in series [2] was 22 h. The same compound returned an AUC(0-inf) in series [3] of 1620 µg·h/mL. In addition, the remaining at 20 µM in [4] turned out to be 36.8%. Further, the negative-log IC50 (pIC50) is 8.56 in series [5] and 9.17 in series [1]. In addition, the half-life at 20 µM in [6] was 1.05 h. For the same compound, the Drug metabolism result in series [7] and in series [12] was “Metabolite_Detected” in each case. Further, in series [8], the AUC(0-t) came out at 892 µg·h/mL. Also, the fraction unbound at 5 h in series [9] was 0.0361. In series [10], this compound yielded a Cmax of 86.2 µg/mL. In addition, in [11], the CLint at 20 µM is 22.3 mL/min/kg. The Tmax in series [13] is 2 h. For the same compound, the Ratio IC50 in series [14] turned out to be 4.01.

In [1], `O=C(Nc1nc2ccc(F)cc2s1)c1ccc(OC(F)F)c(OCC2CC2)c1` gave a pIC50 of 8.73.

In the case of `O=C(Nc1nc2ccccc2s1)c1ccc(OC(F)F)c(OCC2CC2)c1`, the half-life in series [2] is 9.82 h. The Activity in [15] came to 2.68 pmol/mL. In addition, in series [3], the AUC(0-inf) came to 800 µg·h/mL. Besides, the Drug metabolism entry in series [16] is on record as “Metabolite_Detected”. Besides, in series [4], the remaining at 20 µM was determined as 36.4%. Moreover, the pIC50 is 8.29 in [5] and 9.24 in series [1]. Also, the half-life at 20 µM in series [6] was 0.705 h. This compound had an area under the curve AUC(0-t) in [8] of 594 µg·h/mL. The compound also registered a Cmax in series [10] of 95.5 µg/mL. Moreover, the CLint at 20 µM in series [11] amounted to 33.2 mL/min/kg. In addition, in series [13], the Tmax stood at 1 h. Also, the inhibition in series [17] worked out at 58.6%. In addition, the Ratio IC50 in [14] was 8.89.

In the case of `Cc1nc2ccc(NC(=O)c3ccc(OC(F)F)c(OCC4CC4)c3)cc2s1`, the pIC50 in series [1] is 8.90.

Compound `N#Cc1ccc2nc(NC(=O)c3ccc(OC(F)F)c(OCC4CC4)c3)sc2c1` had a pIC50 in series [1] of 8.89.

Consider `O=C(Nc1c(Cl)cncc1Cl)c1ccc(OC(F)F)c(OCC2CC2)c1` [ROFLUMILAST], for which the half-life in series [2] was 6.94 h. Besides, the Activity in series [15] was found to be 1.9 pmol/mL. In series [3], the AUC(0-inf) was found to be 500 µg·h/mL. The half-life at 20 µM in series [6] stood at 0.205 h. The same compound had an AUC(0-t) in series [8] of 449 µg·h/mL. Further, the fraction unbound at 5 h in series [9] is 0.0151. This compound also returned a Cmax in series [10] of 109 µg/mL. In series [11], the CLint at 20 µM worked out at 114 mL/min/kg. Also, the time to peak (Tmax) in [13] was 1 h. Besides, the inhibition in [17] worked out at 70.3%.

`O=C(Nc1nc2ccc(Cl)cc2s1)c1ccc(OC(F)F)c(OCC2CC2)c1` gave a pIC50 in series [1] of 8.91.

Take `COc1cc2nc(NC(=O)c3ccc(OC(F)F)c(OCC4CC4)c3)sc2cc1OC`: the pIC50 in series [1] was 8.93.

The compound `O=C(Nc1ccc2nc(S)sc2c1)c1ccc(OC(F)F)c(OCC2CC2)c1` gave a half-life in series [2] of 22 h. The Activity in [15] was determined as 4.45 pmol/mL. Moreover, the AUC(0-inf) in series [3] stood at 1040 µg·h/mL. For the same compound, the remaining at 20 µM in series [4] amounted to 84.2%. In addition, the pIC50 is 8.34 in series [5] and 9.12 in series [1]. Besides, the half-life at 20 µM in series [6] stood at 4.13 h. In series [8], this compound returned an AUC(0-t) of 622 µg·h/mL. Further, in [9], the fraction unbound at 5 h is 0.463. In [18], the fold change (FC) was greater than 2. In addition, the concentration in series [10] peaked (Cmax) at 114 µg/mL. Besides, the CLint at 20 µM in series [11] amounted to 5.67 mL/min/kg. The Tmax in series [13] was found to be 2 h. Moreover, in series [17], the inhibition stood at 67.8%. Moreover, the Ratio IC50 in series [14] came to 6.05.

Regarding `O=C(Nc1nc2ccc([N+](=O)[O-])cc2s1)c1ccc(OC(F)F)c(OCC2CC2)c1`, the pIC50 in series [1] was 8.06.

For the compound `CCOc1ccc2nc(NC(=O)c3ccc(OC(F)F)c(OCC4CC4)c3)sc2c1`, in series [1], the pIC50 was 8.53.

In turn, `O=C(Nc1nccs1)c1ccc(OC(F)F)c(OCC2CC2)c1` had a pIC50 in series [1] of 8.80.

`O=C(Nc1nc2ccc(C(F)(F)F)cc2s1)c1ccc(OC(F)F)c(OCC2CC2)c1` showed a pIC50 in series [1] of 8.28.

With `Nc1ccc(NC(=O)c2ccc(OC(F)F)c(OCC3CC3)c2)cc1S`, the Drug metabolism result in series [19] was “Metabolite_Detected”.

In the case of `O=C(Nc1ccc2nc(O)sc2c1)c1ccc(OC(F)F)c(OCC2CC2)c1`, the Drug metabolism entry in series [19] is on record as “Metabolite_Detected”.
